The sample as a whole holds a higher share of hits than the screen did.
UPR XBP1 act: activators of adaptive XBP1 UPR arm, primary screen, cell-based, CHO-XBP1 luciferase reporter, luminescence, uHTS; 330,000 tested, 0.33% active; AID 463104, 2010; IRE1-XBP1 UPR activation; percent of tunicamycin response, DMSO as zero; activation, % at 20 µM;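 active = versus positive control, 20 µM dose yields 30% or more activation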
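Material: IRE1-XBP1 luciferase reporter CHO line / Quantity: one thousand reporter cells per well / Buffer or medium: F12 with 10% serum / Compound: 20 µM single concentration, DMSO 1% / Times: 6 h treatment, 37 °C / Detection: Steady-Glo luciferase glow luminescence, 10 min after reagent addition / Benchmarks: tunicamycin high, DMSO low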
CHOP inhibitor: inhibitors of CHOP promoter induction, primary screen, cell-based, unfolded protein response, luciferase reporter | AID 2732, 2010 | CHO-K1 CHOP-promoter luciferase, tunicamycin-induced, 15-18 h | inhibition, % at 10 µM | 220,000 tested, 3.8% active;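 active = compounds that reduced the stress-induced luciferase reporter signal by more than about 70% of percent inhibition, limit read from the data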
CHOP UPR activ: activators of apoptotic CHOP UPR arm, primary screen, cell-based, CHO-CHOP luciferase reporter, luminescence, uHTS. UPR activation; percent of tunicamycin response over DMSO baseline. activation, % at 10 µM. 330,000 tested, 0.34% active. AID 449763, 2010;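 active = at 10 µM dose, activation of 40% or more, normalized to positive control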
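measured by = luciferase luminescence | assay system = CHO-CHOP cells, stable luciferase reporter of PERK-eIF2a-CHOP signalling | amount = 500 reporter cells seeded per well | timing = 6 h compound exposure at 37 °C after overnight seeding | controls = positive tunicamycin 10 µg/mL, negative DMSO alone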
GAA850 FXN act: FXN promoter activators, primary screen, cell-based, luciferase luminescence, HEK293 lucGAA850; HEK293 lucGAA850 FXN promoter luciferase reporter, 24 h; percent of 10 µM SAHA response; activation, % at 6 µM; 360,000 tested, 0.56% active;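 active = activation above the average of all compounds screened plus 3 SD, cutoff fixed separately per campaign, cut at about 7.5% in these data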
UPR XBP1 confirm: IRE1-XBP1 UPR arm activators, confirmation, cell-based, CHO-XBP1 luciferase reporter, luminescence, single concentration; activation, % at 20 µM; shares compounds with UPR XBP1 act; 1,000 tested, 63% active;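 active = reporter signal at least 30% of the positive control's activation in two or more of four replicate wells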
Large screens that a line does not name were inactive (follow-up assays come after a bar, where shown).

CCOC(=O)c1c(NC(=O)c2cc(C)on2)c2cc([N+](=O)[O-])ccc2n1C	UPR XBP1 act 84 (no result: GAA850 FXN act) | UPR XBP1 confirm 49
Cc1cccn2c(=O)c3cc(C(=O)NC4CCCCCC4)sc3nc12	UPR XBP1 act 355 (no result: CHOP inhibitor) | UPR XBP1 confirm 97
Cc1cccc(N2CCc3c2nc2ccc(Br)cc2c3N)c1	none
COc1ccccc1NC(=O)c1cc2c(CO)cnc(C)c2oc1=Nc1ccccc1	UPR XBP1 act 500.9 (no result: CHOP inhibitor) | UPR XBP1 confirm 167.5
CCc1nc2ccc(C(=O)Nc3ccc(NC(C)=O)cc3)cn2c1N(C)CCCc1ccccc1	none (no result: UPR XBP1 act, CHOP inhibitor, CHOP UPR activ)
Cc1ccc2c(=O)[nH]c(Nc3nc(C)cc(-c4ccccc4)n3)nc2c1	UPR XBP1 act 33 | UPR XBP1 confirm 43
Oc1cc(-c2ccc(N3CCCCC3)nc2)cc2cccnc12	UPR XBP1 act 56 (no result: CHOP inhibitor) | UPR XBP1 confirm 52
CC1(C(=O)NS(=O)(=O)c2ccc(F)cc2F)CCN1C(=O)C1(c2ccc(Cl)cc2)CCC1 (configuration not stated)	none (no result: UPR XBP1 act, CHOP inhibitor, CHOP UPR activ)
O=C(C1CC1)N1CCC(c2nc(-c3ccc(S(=O)(=O)N4CCCC4)cc3)no2)CC1	none
COc1ccc(Nc2nc(N)c([N+](=O)[O-])c(NC3CCCCC3)n2)cc1	UPR XBP1 act 53 (no result: CHOP inhibitor) | UPR XBP1 confirm 35
C/C(=N/NC(=O)c1ccc(C)s1)c1cccc(NC(=O)COc2ccc(Cl)cc2C)c1	UPR XBP1 act 56.1 | UPR XBP1 confirm 55.6
COc1ccc(S(=O)(=O)N2c3cc(Cl)ccc3Oc3nc4ccccc4nc32)cc1	UPR XBP1 act 39.3 (no result: CHOP inhibitor) | UPR XBP1 confirm 31.1
COc1ccc(C(CCNCc2ccccc2)c2ccc(F)cc2)cc1 (configuration not stated)	UPR XBP1 act 48 | UPR XBP1 confirm 71
Cc1ccc(-c2cc(C(=O)Nc3ccc(S(=O)(=O)Nc4cc(C)on4)cc3)c3ccccc3n2)c(C)c1	none
COc1ccc(-c2coc3cc4oc(=O)c5ccccc5c4cc23)cc1F	UPR XBP1 act 64 | UPR XBP1 confirm inactive
CCOc1ccccc1Oc1cn[nH]c1-c1ccc(OCC(=O)NN)cc1O	none (no result: CHOP inhibitor)
COc1cc(OC)cc(-c2noc(-c3csc([C@@H]4C[C@H](O)[C@@H](CO)O4)n3)n2)c1	none (no result: UPR XBP1 act, CHOP inhibitor, CHOP UPR activ)
O=C(Cn1ccc(=O)[nH]c1=O)c1ccc([N+](=O)[O-])o1	none (no result: UPR XBP1 act, CHOP inhibitor, CHOP UPR activ)
O=[N+]([O-])c1cc(-c2ccc(/C=N/c3nc4ccccn4c3-c3ccco3)o2)ccc1Cl	UPR XBP1 act 101, CHOP inhibitor 91 | UPR XBP1 confirm 98
c1ccc(COc2ccc(-c3cc4nc(NCCCn5ccnc5)ccn4n3)cc2)cc1	none (no result: UPR XBP1 act, CHOP inhibitor, CHOP UPR activ)
COc1ccc(-c2cccc(N3CCN(c4ccccn4)CC3)n2)cc1OC	none (no result: UPR XBP1 act, CHOP inhibitor, CHOP UPR activ)
Cc1cc2oc(=O)cc(CN3CCOCC3)c2cc1Cl	none (no result: CHOP inhibitor)
Cc1csc2nc(COC(=O)c3ccc(Cl)c([N+](=O)[O-])c3)cc(=O)n12	UPR XBP1 act 71 (no result: CHOP inhibitor) | UPR XBP1 confirm inactive
Nc1cc(=O)nc2cn[nH]n12	none (no result: UPR XBP1 act, CHOP inhibitor, CHOP UPR activ)
Cc1nn(-c2ccccc2)c2sc(C(=O)NC3CC3)cc12	none
COc1ccc2cc3cc(C(=O)Nc4ccccc4N4CCN(C)CC4)oc3nc2c1	UPR XBP1 act 40, CHOP inhibitor 86 | UPR XBP1 confirm inactive
N#CCCn1cc(C(=O)CN2C(=O)NC3(CCc4ccccc43)C2=O)c2ccccc21 (configuration not stated)	none (no result: UPR XBP1 act, CHOP inhibitor, CHOP UPR activ)
O=C(Nc1cc(S(=O)(=O)N2CCOCC2)ccc1Cl)c1cc([N+](=O)[O-])ccc1Cl	UPR XBP1 act 69 (no result: CHOP inhibitor) | UPR XBP1 confirm inactive
N=c1c(S(=O)(=O)c2ccccc2)cc2c(=O)n3ccccc3nc2n1C1CCCC1	UPR XBP1 act 30.2 (no result: CHOP inhibitor) | UPR XBP1 confirm inactive
O=C1CC(c2ccc(O)cc2)Oc2cc(O)cc(O)c21 (configuration not stated)	none
O=C(N/C(=C/c1cccc(Br)c1)C(=O)N1CCCCC1)c1ccco1	none (no result: UPR XBP1 act, CHOP inhibitor, CHOP UPR activ)
COc1ccc(C(=O)/C=C/c2ccc(O)cc2)c(O)c1C/C=C(\C)CCC=C(C)C	UPR XBP1 act 82.6 (no result: CHOP inhibitor) | UPR XBP1 confirm 31.3
COc1cc(/C=C(\C#N)C(=O)NCCc2ccccc2)cc(OC)c1O	none

From PubChem BioAssay
